Lung fibro prol = blocks proliferation of human lung fibroblasts | LL 47 human lung fibroblast viability, ATP luminescence; stronger effect = lower value | viability, % at 10 µM | 85,000 compounds, 1.1% hits | AID 719;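 active means viability at or below 50% in the single dose screen; inactive means viability above 50%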;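 further: compound exposure lasted 72 h before the ATP readout; 100% = median luminescence of untreated cell-only wells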
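Benchmarks: Cell-only wells, no compound | Test system: LL 47 human lung fibroblasts, passage 12 or lower | Input: 1,150 cells/well | Measured by: CellTiter-Glo luminescence measuring cellular ATP | Medium: IMEM, 15% FBS supplement | Schedule: Overnight attachment after seeding, then 72 h compound exposure at 37 °C | Doses: Compound addition at 0.1% DMSO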
H69AR inhibit = blocks growth of human H69AR lung tumor cells | AID 598 | H69AR lung tumor viability, ATP luminescence, 72 h; stronger effect = lower value | viability, % at 10 µM | 85,000 compounds, 6% hits;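 active means viability at or below 40%; inactive means viability above 40%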;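 further: multidrug resistant small cell line overexpressing MRP-1 efflux transporter; 100% = mean luminescence of untreated control wells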
HCT116 bCat-KO = beta-catenin-lacking colon tumor cell growth suppression | HCT116 beta-catenin knockout viability, CellTiter-Glo, 60 h; stronger effect = lower value | viability, % at 10 µM | 140,000 compounds, 1.5% hits | AID 818;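 active means viability at or under a set limit, the compound median less 4 SD, cut at about 6% in these data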;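 further: 0% = Hyamine 1622 control at 20 µM and 100% = untreated cell control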
HUVEC inhibit = inhibitors of human endothelial cell proliferation; viability, % at 10 µM (by protocol); AID 648; 86,000 compounds, 1.1% hits; HUVEC proliferation, CellTiter-Glo luminescence, 72 h; stronger effect = lower value;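 active means viability at or below 30%; inactive means viability above 30%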;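 further: 100% = median luminescence of DMSO-only cell control wells on each plate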
PTEN del growth = growth suppressors of cells with PTEN tumor suppressor deletion; HCT116 PTEN-null viability, CellTiter-Glo, 60 h; stronger effect = lower value; 140,000 compounds, 1.2% hits; viability, % at 10 µM;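 active means viability at or below a set limit, 4 SD under the median of all tested compounds, cut at about 3.7% in these data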;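 further: PTEN knockout HCT116 line with beta catenin targeted HCT116 as companion control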
Starred values were filed as active, the others as inactive; / = no result shown. Shown is part of a subset that was picked to be rich in hits.

SMILES	Lung fibro prol	H69AR inhibit	HCT116 bCat-KO	HUVEC inhibit	PTEN del growth
Cn1c(/C=C/c2ccc([N+](=O)[O-])o2)nc2ccccc2c1=O	5.2*	-0.5*	1.8*	15.6*	1.5*
COc1ccc(C(=O)CSc2nnc(-c3ccc(C)cc3)o2)cc1	93.5	102.5	90.7	80.8	92.1
O=C(CN1C(=O)COc2ccc(S(=O)(=O)N3CCCC3)cc21)NC1CCCCCCC1	/	/	76.2	/	88.2
COc1ccccc1/C=C/C(=O)c1ccc(NC(C)=O)cc1	/	/	14.8	/	17.2
Cc1csc(SCC(=O)Nc2sc3c(c2C#N)CCC3)n1	93.6	31.6*	48.2	78.3	46.6
COc1ccc(-c2nc3c4c(ncn3n2)-c2ccccc2CC42CCCC2)cc1	/	/	73.6	/	65.6
CCOc1cccc(C(=O)Nc2nc(-c3ccc(S(=O)(=O)N4CCOCC4)cc3)cs2)c1	83.0	31.9*	81.8	80.9	76.3
CCC(C)NC(=O)c1ccccc1NC(=O)COc1ccc(OC)cc1 (centres undefined)	84.2	31.7*	96.8	88.5	99.9
O=C(Cn1nc(C(F)(F)F)cc1C1CC1)NCc1ccccc1F	/	/	97.2	/	101.2
COc1ccc(CN2C(=O)C(O)(CC(=O)c3ccc4c(c3)OCO4)c3ccccc32)cc1OC (centres undefined)	105.3	27.8*	49.1	104.7	28.2
COC(=O)c1ccc(NC(CC(C)C)C(=O)OC)c([N+](=O)[O-])c1 (centres undefined)	/	/	97.2	/	108.2
O=S(Cc1ccc(Br)cc1)Cc1nnc(SCc2ccc(Br)cc2)n1-c1ccccc1 (centres undefined)	/	/	15.4	/	31.0
Cc1ccc(S(=O)(=O)N2CCN=C2c2ccccc2)cc1C	93.9	99.3	85.8	86.6	78.1
Cc1nc2ccccn2c1C(=O)NN=C1C2CC3CC(C2)CC1C3	/	/	92.0	/	101.6
Cc1nc(Nc2nc(-c3ccccc3)cc(=O)[nH]2)nc2ccccc12	13.2*	14.3*	/	5.0*	/
CC(=O)OCCCNc1cc(Sc2ccc(C)cc2)c2nonc2c1[N+](=O)[O-]	/	/	3.6*	/	3.8*
CC1=C(CC/C(C)=N/NC(N)=S)C(C)(C)CCC1	98.8	58.2	85.7	90.5	88.4
O=C(Nc1sc2c(c1C(=O)NC1CC1)CCCCCC2)c1ccco1	98.8	30.1*	93.4	92.5	96.5
CCCCN(CC)S(=O)(=O)c1ccc(C(=O)Nc2nnc(-c3ccccc3Cl)o2)cc1	74.7	27.2*	15.9	3.3*	15.8
C(=N\Nc1nc(-c2ccccc2)cs1)/c1cccnc1	/	/	74.9	/	81.4
CC(=O)Nc1ccc(N2C(C(C)=O)=NN(c3ccc(Cl)cc3)C2c2sccc2C)cc1 (centres undefined)	93.8	37.6*	84.8	53.8	90.4
FC(F)(F)c1nnc2c(Sc3ccccn3)nc3ccccc3n12	/	/	2.1*	/	2.7*
N#CCSc1nc2ccccc2c(=O)n1CCC(=O)NCCc1ccccc1	99.6	96.2	95.4	89.7	103.4
Cc1ccc(-n2nc3cc(C)c(NC(=S)NC(=O)/C=C/c4ccco4)cc3n2)cc1	/	/	5.5*	/	6.2
CCCCOc1ccc(Cc2n[nH]c(=S)n2N)cc1	/	/	95.8	/	98.3
SMILES	Lung fibro prol	H69AR inhibit	HCT116 bCat-KO	HUVEC inhibit	PTEN del growth
COc1ccc(C)cc1NC(=O)CN(Cc1nnc(-c2ccc(Cl)cc2)o1)C1CCCC1	82.4	2.4*	70.5	102.0	68.8
CCCCCCCCNC(=O)/C(C#N)=C/c1ccc(SC)cc1	/	/	97.5	/	87.0
COc1ccccc1NS(=O)(=O)c1ccc(NC(C)=O)cc1	104.8	95.4	91.5	95.6	85.6
COc1ccccc1NC(=O)C1=C(C)Nc2nnnn2C1c1cccc(C)c1 (centres undefined)	84.9	30.4*	54.0	73.9	64.0
COc1ccccc1/C=C(/CC(=O)NCc1ccc2c(c1)OCO2)c1nc2ccccc2s1	/	/	87.7	/	75.6
Cc1nn(C(=O)c2c([N+](=O)[O-])cnn2C)c(C)c1Cl	96.6	98.9	91.7	95.1	99.4
CC(C)(C)Nc1nc(NC(C)(C)C)nc(-n2ccnc2)n1	90.0	30.7*	90.7	97.7	84.0
O=C(COc1ccc(Cl)cc1)Nc1ccccc1C(=O)NCc1ccco1	37.1*	50.7	67.0	70.2	63.0
Oc1ccccc1N=Cc1ccc[nH]1	111.1	34.9*	91.9	101.2	100.4
Cc1nnc(Sc2nc3ccccc3o2)c2ccccc12	93.8	6.8*	17.8	79.6	16.0
CCc1nc(N2CCN(C(=O)c3ccco3)CC2)c2oc3ccccc3c2n1	94.4	22.2*	42.2	76.3	31.2
Cc1ccc(C)c(N2CCN(CCCNC(=O)Cn3cc4c(n3)CCCCC4)CC2)c1	83.9	50.5	2.1*	21.9*	1.7*
Cc1cc(C(=O)N[C@H](c2ccccc2)[C@@]2(C)C[C@@H]2[C@@H](C)C(=O)Nc2ccc3ccccc3c2)n(C)n1	/	/	21.2	/	14.1
O=C(/C=C/c1ccccc1)c1ccc2c(c1)OCCCCO2	/	/	3.5*	/	4.7
S=c1[nH]nc(COc2ccc3c(c2)OCO3)n1-c1ccccc1	97.7	37.4*	92.7	93.1	99.8
O=C(CN1CCN(S(=O)(=O)c2ccc3ccccc3c2)CC1)Nc1ccc2c(c1)CCC2	/	/	69.7	/	62.2
Cc1ccc(C)c2[nH]c(=O)c(CN(CCN3CCCC3)C(=O)Nc3cccc(Cl)c3)cc12	27.9*	0.6*	3.0*	20.5*	1.8*
CCOC(=O)C1CCCN(C(=O)C2CCN(Cc3nc(-c4ccc(Cl)cc4)oc3C)CC2)C1 (centres undefined)	102.7	74.4	/	86.7	/
CC(=O)Oc1ccc2c(C)cc(=O)[nH]c2c1	87.5	101.4	82.2	72.6	86.7
COC(=O)c1cccc(NS(=O)(=O)c2ccc(OC)c(OC)c2)c1C	97.0	108.2	88.8	98.0	93.3
COc1ccc(NC(=O)NCCCN2CCN(c3cc(C)ccc3C)CC2)cc1	89.9	61.4	1.4*	73.0	1.4*
CCCCNC(=S)N/N=C/c1ccccc1F	/	/	86.5	/	78.0
COc1ccc([N+](=O)[O-])cc1NC(=O)c1cn(-c2ccc(Cl)cc2)c(=O)c2ccccc12	/	/	80.4	/	81.6
O=C(c1ccc2snnc2c1)N1CCCCC1	104.3	99.6	100.2	92.8	104.9
O=C(COC(=O)C12CC3CC(CC(C3)C1)C2)Nc1ccccc1F	/	/	81.5	/	85.1
SMILES	Lung fibro prol	H69AR inhibit	HCT116 bCat-KO	HUVEC inhibit	PTEN del growth
O=C(O)CCCCCN1C(=O)/C(=C\c2ccncc2)SC1=S	/	/	32.3	/	34.8
O=C(O)C1C2C=CC(C2)C1C(=O)NCCCn1ccnc1 (centres undefined)	102.7	96.1	93.8	101.8	106.3
S=c1[nH]ccn1-c1cccc(Cl)c1	/	/	91.5	/	94.1
O=[N+]([O-])c1ccc(Oc2ccc(F)cc2)c2ccncc12	72.5	24.2*	65.0	53.8	67.8
COc1cc(CNCc2ccccn2)ccc1OCc1ccc(Cl)cc1Cl	/	/	2.4*	/	3.5*
Cc1cc(C)n(S(=O)(=O)/C=C/c2ccccc2)n1	26.2*	1.1*	93.7	76.2	88.8
O=C(NC1CCCCC1)N1CCCC(c2nc(-c3ccc(S(=O)(=O)N4CCCC4)cc3)no2)C1 (centres undefined)	88.4	34.6*	68.7	88.3	63.4

From PubChem
